One data set concerns GII.4 Sydney [P31] HuNoV. Description: HuNoV replication. It counts as cell-based, human norovirus. The following applies: for SI: CC50 over EC50, J2 HIE line. An outline of the steps:
(§1)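 Differentiated monolayers (24 h INTp, then 5 days INTd) received 100 TCID50 (TCID50 per genotype and HIE line by Reed-Muench) with compound in CMGF- plus 500 μM GCDCA for 1–2 h at 37°C. Cells were washed 3 times, then kept in compound-containing INTd with GCDCA for 24 h. Five ascending concentrations; vehicle 1% DMSO or 2% H2O final. Genome equivalents by RT-qPCR against a standard curve. Triplicate wells, duplicate qPCR. Dunnett versus vehicle; EC50/EC90 by nonlinear regression (top fixed at 100); SI = CC50/EC50.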

A further data set concerns J2 HIE line. As to the kind of experiment: HIE viability, CellTiter-Glo 2.0 Cell Viability Assay. It counts as cell-based, human. The following applies: J2 HIEs, 24 h. (In ATP-based viability assays light output follows the ATP content of the culture.)
The test system of data set [1] is HuNoV. The following applies: HIE monolayers; cited from earlier work.
Data set [2] has as its system 3 different GII.4 HuNoV isolates. The following applies: fetal ileum-derived 3D HIEs; non-cytotoxic concentration; cited from earlier work.
Data set [3] concerns adult jejunal HIE line (J2) monolayers. The following applies: cited from earlier work.
Another data set relates to J2 HIEs. Description: Preliminary dose-range cytotoxicity assessment. It is filed as cell-based, human. The following applies: for monolayer integrity and propidium iodide staining: 24 h.
Data set [4] in a line: HIE viability, CellTiter-Glo 2.0 Cell Viability Assay. It counts as cell-based. The following applies: human, IL2004 HIE line monolayers. An outline of the steps: (§2)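 CellTiter-Glo 2.0 read as directed by the manufacturer on 5-day-differentiated monolayers. Triplicate wells were given vehicle or compound in virus-free incubation medium for 24 h. CC50 from nonlinear regression of percent viability, with the bottom fixed at 0.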

The next data set relates to J4FUT2 HIE line. As to the kind of experiment: HIE viability, CellTiter-Glo 2.0 Cell Viability Assay. It is filed as cell-based, human. The following applies: J4FUT2 HIEs, 24 h.
The next data set has as its system GII.4 Sydney [P16] HuNoV. Description: HuNoV replication. The following applies: for SI: CC50 over EC50; for EC50 / EC90: 100 TCID50, 24 h. It is filed as cell-based, human norovirus. An outline of the steps: as §1
A further data set concerns GII.17[P13] HuNoV. As to the kind of experiment: HuNoV replication. It counts as cell-based, human norovirus. An outline of the steps:
as §1

For data set [5], the system named is HuNoV. The following applies: chronically infected HuNoV patients; cited from earlier work.
The test system of another data set is 5 HuNoV strains. Description: Antiviral pipeline, summary over all HuNoV strains and HIE lines tested. It is filed as cell-based. The following applies: Norovirus, in Homo sapiens. An outline of the steps:
as §1

For data set [6], the system named is HuNoV. The following applies: 31 randomized patients, compared to placebo; ref NCT03395405; cited from earlier work.
A further data set concerns GII.3[P21] HuNoV. As to the kind of experiment: HuNoV replication. It counts as cell-based, human norovirus. In a few lines: as §1
A further data set concerns GII.4 Sydney [P31] virus. The following applies: adult jejunal HIE line plated as monolayers; cited from earlier work.
Data set [7] deals with HuNoV. The following applies: HuNoV-infected, otherwise healthy patients, versus placebo; cited from earlier work.
Data set [8] has as its system GI.1-based HuNoV replicon. The following applies: Huh7 liver cells; cited from earlier work.
A short description of data set [9]: HIE viability, CellTiter-Glo 2.0 Cell Viability Assay. It is filed as cell-based. The following applies: human, D2004 HIE line monolayers. In a few lines: as §2
In another data set the test system is GI.1[P1] HuNoV. As to the kind of experiment: HuNoV replication. It counts as cell-based, human norovirus. The following applies: for EC90: 100 TCID50. An outline of the steps: as §1
Data set [10] can be described thus: HIE viability, CellTiter-Glo 2.0 Cell Viability Assay. It counts as cell-based. The following applies: human, J2004 HIE line monolayers. An outline of the steps:
as §2

For data set [11] the following is noted: standard adult NTZ dose, one 500 mg tablet by mouth twice daily; cited from earlier work.
The mark [12] stands for this setting: Norovirus, in Homo sapiens, 24 h.
The mark [13] stands for this setting: Norovirus, in Homo sapiens, 24 h, read-out: inhibition of replication.
[14] abbreviates: Norovirus, in Homo sapiens, D2004 (duodenal) HIE line.
Setting [15] is: Norovirus, in Homo sapiens, IL2004 (ileal) HIE line.
Where [16] appears, read: Norovirus, in Homo sapiens, J2 HIE line.
Where [17] appears, read: Norovirus, in Homo sapiens, J2004 (jejunal) HIE line.
Setting [18] is: CC50 over EC50, J4FUT2 HIE line.
Where [19] appears, read: J4FUT2 HIEs, at 40 and 80 μM, 24 h.

Values joined by “and” are separate entries in the source; they are usually repeats but may differ in a detail not shown here. Equal values may be shown once.

Compound `C[C@@]1(O)[C@H](O)[C@@H](CO)O[C@H]1n1ccc(N)nc1=O` [2’CMC, 2’-C-methylcytidine] returned an SI with GII.4 Sydney [P31] HuNoV of more than 31.6. In the data set on GII.4 Sydney [P31] HuNoV (J2 HIEs, between 3 – 316 μM, 24 h), the reduction of replication is 0.12 – 2.65 log10. Besides, in the data set with GII.4 Sydney [P31] HuNoV (setting [12]), it took 10 µM to reach a half-maximal effect (EC50) and it took 54 µM to reach the 90% level (EC90). Further, the inhibition (commonly the change of the read-out against control, counted positive when it falls) at 316 µM in the data set on GII.4 Sydney [P31] HuNoV (setting [13]) fell in the range of 23.5 to 100%. In addition, the “cytotoxicity (luciferase-based viability assay)” value in the data set on J2 HIE line (any concentration tested (up to 316 μM)) is on record as “not cytotoxic”. The HuNoV replication entry in the data set with HuNoV [1] is given as “inhibit HuNoV replication”.
For `CC(=O)Oc1ccccc1C(=O)Nc1ncc([N+](=O)[O-])s1` [NTZ, nitazoxanide], the “replication of HuNoV isolates” value in [2] is given as “reduced replication”. Moreover, in data set [3] (J2 HIE monolayers), the “highest dose tested that kept the cell monolayers intact” value was 10 µM. In data set [3] (concentrations below 10 µM), the HIE monolayer integrity result is “intact”. Further, the “monolayer integrity and propidium iodide staining” value with J2 HIEs (32 μM) is “monolayers were intact and had few dead or damaged cells”; with J2 HIEs (100 μM and above), “disassociation of the monolayer”. Besides, in the data set with J2 HIEs (highest concentrations (≥100 μM) of range 3 to 316 μM), the “cytotoxicity, CellTiter-Glo 2.0” value is “high cytotoxicity and detachment of the monolayer”. The half-maximal cytotoxic concentration (CC50) (in general, the concentration giving 50% cytotoxicity) at 24 h in data set [4] came out at 57 µM; in [9], 50.9 µM; in [10], 63.1 µM. Besides, the SI in the data set on GII.4 Sydney [P31] HuNoV is recorded as 1.9; with GII.4 Sydney [P16] HuNoV (D2004 HIE line), 1.2; in the data set on GII.4 Sydney [P16] HuNoV (IL2004 HIE line), 1.4; in the data set with GII.4 Sydney [P16] HuNoV (J2 HIE line), 4.0; in the data set on GII.4 Sydney [P16] HuNoV (J2004 HIE line), 1.2; in the data set on GII.17[P13] HuNoV (setting [18]) it was 1.9. The SI is listed as 4.5 with GII.3[P21] HuNoV (setting [18]) and 2.7 with GI.1[P1] HuNoV (setting [18]). Besides, the reduction in replication came to 0.67 log10 in the data set with GII.4 Sydney [P31] HuNoV (J2 HIEs, 40 μM, 24 h); 2.31 log10 in the data set with GII.4 Sydney [P31] HuNoV (J2 HIEs, 80 μM, 24 h); 1.5 log10 in the data set on GII.17[P13] HuNoV (J4FUT2 HIEs, 80 μM, 24 h). For the same compound, the EC50 (commonly the concentration giving half of the maximal effect) with GII.4 Sydney [P31] HuNoV (setting [12]) is 37.1 µM; in the data set on GII.4 Sydney [P16] HuNoV (J2 HIE line), 12.9 µM; in the data set on GII.4 Sydney [P16] HuNoV (setting [14]), 42.8 µM; in the data set with GII.4 Sydney [P16] HuNoV (setting [15]), 40 µM; in the data set with GII.4 Sydney [P16] HuNoV (setting [16]), 12 µM; in the data set on GII.4 Sydney [P16] HuNoV (setting [17]), 53.9 µM. Further, the concentration for a half-maximal effect (EC50) in the data set on GII.17[P13] HuNoV (setting [12]) is 33.4 µM; with 5 HuNoV strains, not below 10 µM; in the data set on GII.3[P21] HuNoV (setting [12]), 14.4 µM; in the data set on GI.1[P1] HuNoV (setting [12]), 27.4 µM. For the same compound, the EC90 – broadly, the concentration at which the effect reaches the 90% level – is 43 µM with GII.4 Sydney [P31] HuNoV (setting [12]); more than 80 µM in the data set on GII.4 Sydney [P16] HuNoV (setting [14]); 46 µM with GII.4 Sydney [P16] HuNoV (setting [15]); more than 80 µM with GII.4 Sydney [P16] HuNoV (setting [16]); more than 80 µM with GII.4 Sydney [P16] HuNoV (setting [17]); more than 80 µM with GII.17[P13] HuNoV (setting [12]). In addition, the EC90 in the data set on GII.3[P21] HuNoV (setting [12]) is more than 80 µM; in the data set with GI.1[P1] HuNoV (J4FUT2 HIE line, 24 h), 76 µM; with GI.1[P1] HuNoV (Norovirus, in Homo sapiens, 24 h, J4FUT2 HIE line) it was 76.3 µM. Besides, the inhibition at 40 µM in the data set with GII.4 Sydney [P31] HuNoV (setting [13]) amounted to 76.7%. Moreover, the inhibition at 80 µM in the data set on GII.4 Sydney [P31] HuNoV (setting [13]) turned out to be 99.5%. The cell viability entry in the data set with J4FUT2 HIE line (80 μM, in tandem with GII.17 assay) is given as “significantly reduced cell viability”. For the same compound, the cytotoxicity entry with J4FUT2 HIE line (40 and 80 μM, in tandem with GII.3 assay) was “cytotoxic”. In addition, the average viability entry with J4FUT2 HIE line (in tandem with GI.1 assay) was “steady up to 40 μM but significantly reduced at 80 μM”. Besides, the “inhibition of replication (significance)” value was “significantly inhibitory” in the data set on GII.4 Sydney [P16] HuNoV (40 μM, duodenal D2004 HIEs) and “significantly inhibitory” in the data set with GII.4 Sydney [P16] HuNoV (80 μM, across J2, D2004, J2004, IL2004 HIE lines). Besides, the SIs with GII.4 Sydney [P16] HuNoV (span over duodenal, jejunal, and ileal lines derived from the same donor) was 1.2 – 1.4. Moreover, the “clinical outcome versus other or no treatments” value in the data set on HuNoV [5] was “no differences were reported”. The viability entry in the data set with J2 HIE line (80 μM) is “reduction in viability”. The “clinical resolution of symptoms” value in the data set with HuNoV [6] was “did not improve clinical resolution of symptoms”. In the data set with HuNoV [6], the fecal viral load entry was “no effect”. Also, the average percent inhibition with GII.3[P21] HuNoV (setting [19]) was 79.6 – 98.8%. The inhibition at 20 µM in the data set with GII.3[P21] HuNoV (Norovirus, in Homo sapiens, 24 h, read-out: average percent inhibition) lay in the range of 39.7 to 55.2%. Besides, the “inhibitory activity on replication” value with GII.4 Sydney [P31] virus is recorded as “no inhibitory activity”. In addition, the symptom resolution entry in the data set with HuNoV [7] was “symptom resolution significantly faster”. For the same compound, the “replication of the replicon” value in data set [8] is reported as “inhibited replication”. In addition, in the data set on GI.1[P1] HuNoV (setting [19]), the inhibition in replication is 72.3 – 98.2%. For the same compound, the “reduction of genome equivalents” value in the data set with GI.1[P1] HuNoV (setting [19]) is given as 0.6 – 1.8 log10.
As to `O=C(Nc1ncc([N+](=O)[O-])s1)c1ccccc1O` [tizoxanide], the “replication of HuNoV isolates” value in [2] was “reduced replication”. The “maximal concentrations of tizoxanide” value in [11] was “approximately 10 µg/mL and ~ 38 µM”. The “replication of the replicon” value in data set [8] is on record as “inhibited replication”.

The values are drawn from publication PMC10245936 (bioRxiv, 2023).
